Experiments:
[1] = target: T1, Orexin receptor type 2 (Homo sapiens, UniProt O43614); experiment: Antagonist activity at OX2 receptor assessed as inhibition of calcium flux by FLIPR assay; assay type: functional
T1 sequence (O43614 whole entry): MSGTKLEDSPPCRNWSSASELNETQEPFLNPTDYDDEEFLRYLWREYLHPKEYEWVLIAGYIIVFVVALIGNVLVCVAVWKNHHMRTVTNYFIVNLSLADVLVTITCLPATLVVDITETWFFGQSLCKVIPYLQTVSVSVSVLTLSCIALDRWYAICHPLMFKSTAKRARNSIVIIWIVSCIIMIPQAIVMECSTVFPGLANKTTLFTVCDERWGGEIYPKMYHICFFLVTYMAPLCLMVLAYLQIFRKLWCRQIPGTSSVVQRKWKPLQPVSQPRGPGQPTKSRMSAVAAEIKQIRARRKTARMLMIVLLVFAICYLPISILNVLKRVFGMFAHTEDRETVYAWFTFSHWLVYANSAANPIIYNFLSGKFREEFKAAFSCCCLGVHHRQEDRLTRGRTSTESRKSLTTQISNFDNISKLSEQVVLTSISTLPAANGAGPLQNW
Procedure, shortened: (§1)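 FLIPR assay on human orexin receptors, with calcium flux as the functional read-out of antagonism. Values expressed as IC50.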

[2] = target: T1, Orexin receptor type 2; experiment: Binding affinity to OX2 receptor by radioligand displacement assay
Procedure, shortened: (§2)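 Displacement of a high-affinity radioligand bound to human orexin receptors. Values expressed as Ki.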

[3] = target: T2, Orexin/Hypocretin receptor type 1 (Homo sapiens, UniProt O43613); experiment: Binding affinity to OX1 receptor by radioligand displacement assay; procedure, shortened: as §2
T2 sequence (O43613 whole entry): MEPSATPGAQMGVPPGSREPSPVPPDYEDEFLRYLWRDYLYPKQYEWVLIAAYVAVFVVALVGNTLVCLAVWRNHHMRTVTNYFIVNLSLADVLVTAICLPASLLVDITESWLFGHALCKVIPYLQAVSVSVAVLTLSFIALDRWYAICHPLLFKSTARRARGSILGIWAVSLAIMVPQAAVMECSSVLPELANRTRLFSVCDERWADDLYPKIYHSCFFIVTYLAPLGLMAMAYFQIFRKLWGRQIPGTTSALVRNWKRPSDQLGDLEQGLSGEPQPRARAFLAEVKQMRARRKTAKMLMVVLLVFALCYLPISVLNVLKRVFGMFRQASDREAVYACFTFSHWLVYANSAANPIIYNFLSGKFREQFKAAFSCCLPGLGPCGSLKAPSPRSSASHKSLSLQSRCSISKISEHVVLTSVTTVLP

[4] = target: T2, Orexin/Hypocretin receptor type 1; experiment: Antagonist activity at OX1 receptor assessed as inhibition of calcium flux by FLIPR assay; assay type: functional; procedure, shortened: as §1
[5] = Oral bioavailability in rat at 10 mg/kg; assay type: ADME, organism-based; conditions: in vivo
Procedure, shortened: (§3)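 Rats dosed orally at 10 mpk in VitE-TPGS and intravenously at 2 mpk in DMSO.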

[6] = Drug level in Sprague-Dawley rat CSF at 2 mg/kg, iv after 30 mins; assay type: ADME, organism-based; parameters: dose 2 mg/kg, route intravenous; conditions: cerebrospinal fluid, read-out: Drug uptake
Procedure, shortened: (§4)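 Rats aged seven to ten weeks, anesthetized with isoflurane (5% in oxygen to induce, 2% by nose cone to maintain), kept at 37 °C. Compound given by tail-vein infusion at 2 mg/kg over 30 min. At the end of infusion, CSF taken from the cisterna magna, then plasma by cardiac puncture, then the brain harvested. All samples frozen on dry ice and analysed for compound levels.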

[7] = AUC (0 to 24 hrs) in dog; assay type: ADME, organism-based, Canis lupus familiaris; parameters: time < 24 hr; conditions: plasma
[8] = Ratio of drug level in brain to plasma in Sprague-Dawley rat at 2 mg/kg, iv after 30 mins; assay type: ADME, organism-based; parameters: dose 2 mg/kg, route intravenous
Procedure, shortened: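 Male/female unspecified Sprague–Dawley rats, 7–10 weeks old, under isoflurane anaesthesia (5% induction, 2% maintenance via nose cone) on a 37 °C warming blanket; compound given by tail-vein infusion, 2 mg/kg over 30 min. At end of infusion CSF taken from cisterna magna, plasma by cardiac puncture, brain harvested; samples frozen on dry ice and compound levels measured to give brain/plasma ratio.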

[9] = Cmax in rat at 10 mg/kg, po and 2 mg/kg, iv; assay type: ADME, organism-based; conditions: in vivo; procedure, shortened: as §3
[10] = Half life in rat at 10 mg/kg, po and 2 mg/kg, iv; assay type: ADME, organism-based; conditions: in vivo; procedure, shortened: as §3
[11] = AUC (0 to 24 hrs) in rat at 10 mg/kg, po and 2 mg/kg, iv; assay type: ADME, organism-based; conditions: plasma; procedure, shortened: as §3
[12] = Protein binding in rat; assay type: ADME, organism-based; conditions: in vivo, read-out: PB (converted)
[13] = Clearance in rat at 10 mg/kg, po and 2 mg/kg, iv; assay type: ADME, organism-based; conditions: in vivo; procedure, shortened: as §3
[14] = Drug level in Sprague-Dawley rat plasma at 2 mg/kg, iv after 30 mins; assay type: ADME, organism-based; parameters: dose 2 mg/kg, route intravenous; procedure, shortened: as §4
[15] = Clearance in dog; assay type: ADME, organism-based, Canis lupus familiaris; conditions: in vivo
[16] = Protein binding in human; assay type: ADME, organism-based; conditions: in vivo, read-out: PB (converted)
[17] = Drug level in Sprague-Dawley rat brain at 2 mg/kg, iv after 30 mins; assay type: ADME, organism-based; parameters: dose 2 mg/kg, route intravenous; conditions: read-out: Drug uptake; procedure, shortened: as §4
[18] = Cmax in dog; assay type: ADME, organism-based, Canis lupus familiaris; conditions: in vivo
[19] = Half life in dog; assay type: ADME, organism-based, Canis lupus familiaris; conditions: in vivo
[20] = Lipophilicity, log P of the compound; assay type: physicochemical; conditions: octanol/water
[21] = Oral bioavailability in dog; assay type: ADME, organism-based, Canis lupus familiaris; conditions: in vivo
[22] = Apparent permeability across pig LLC-PK1 cells; assay type: ADME, cell-based, Sus scrofa
[23] = test system: LLC-PK1; experiment: Ratio of permeability from basolateral to apical side over apical to basolateral side in pig LLC-PK1 cells expressing MDR1

With `Cc1ccc(-n2nccn2)c(C(=O)N2CCCN(c3ncc4cc(F)ccc4n3)CC2)c1` the IC50 [1] was 27 nM, the Ki [2] was 0.2 nM and the Ki [3] was 1 nM. For the same compound, the IC50 [4] was 36 nM.

`Cc1ccc(-n2nccn2)c(C(=O)N2CC3CC2CN(c2ncc4ccccc4n2)C3)c1` (stereo unspecified) gave an IC50 [1] of 110 nM, a Ki [2] of 11 nM and a Ki [3] of 12 nM. The IC50 [4] was 77 nM.

`Cc1ccc(-n2nccn2)c(C(=O)N2CCCN(c3ncc4ccccc4n3)CC2)c1` gave a bioavailability [5] of 2%, an IC50 [1] of 27 nM and a concentration at 0.5 h [6] of 19 nM. The AUC(0-t) at 24 h [7] was 0.44 µM·h, the Kp at 0.5 h [8] was 0.7 and the Cmax [9] was 300 nM. The half-life [10] was 18 min, the AUC(0-t) [11] was 0.19 µM·h and the fraction unbound [12] was 0.029. For the same compound, the clearance [13] was 53 mL/min/kg, the concentration at 0.5 h [14] was 664 nM and the clearance [15] was 12 mL/min/kg. For the same compound, the fraction unbound [16] was 0.024, the IC50 [4] was 29 nM and the concentration at 0.5 h [17] was 462 nM. The Cmax [18] was 230 nM, the half-life [19] was 78 min and the logP [20] was 2.91. For the same compound, the bioavailability [21] was 16%.

Compound `Cc1ccc(-n2nccn2)c(C(=O)N2CC3CC(C2)N(c2ncc4ccccc4n2)C3)c1` (racemic) has an IC50 [1] of 65 nM, a Ki [2] of 3.6 nM and a Ki [3] of 2.3 nM. The IC50 [4] was 42 nM.

In the case of `Cc1ccc(-n2nccn2)c(C(=O)N2CCC3CC2CN3c2ncc3cc(F)ccc3n2)c1` (racemic), the IC50 [1] is reported as over 10000 nM, the Ki [2] is reported as 260 nM and the Ki [3] is reported as 870 nM. For the same compound, the IC50 [4] was over 5700 nM.

Compound `Cc1ccc(-n2nccn2)c(C(=O)N2CC3CC2CCN3c2ncc3cc(F)ccc3n2)c1` (racemic) has an IC50 [1] of 3700 nM, a Ki [2] of 3500 nM and a Ki [3] of 1700 nM. It also gave an IC50 [4] of 3900 nM.

For `Cc1ccc(-n2nccn2)c(C(=O)N2CC3CC(C2)N(c2ncc4ccccc4n2)C3)c1` (single isomer, unassigned; enantiomer A), the IC50 [1] was 6200 nM, the Ki [2] was 155 nM and the Ki [3] was 110 nM. The IC50 [4] was 2500 nM.

Work on `Cc1ccc(-n2nccn2)c(C(=O)N2CC3CC(C2)N(c2ncc4ccccc4n2)C3)c1` (single isomer, unassigned; enantiomer B) yielded a bioavailability [5] of 2%, an IC50 [1] of 44 nM and a concentration at 0.5 h [6] of 60 nM. For the same compound, the AUC(0-t) at 24 h [7] was 0.49 µM·h, the Kp at 0.5 h [8] was 0.8 and the Cmax [9] was 150 nM. It also gave a Ki [2] of 0.9 nM, a Papp [22] of 37 ×10⁻⁶ cm/s and a Ratio [23] of 0.9. The half-life [10] was 42 min, the AUC(0-t) [11] was 0.23 µM·h and the fraction unbound [12] was 0.073. It also gave a clearance [13] of 45 mL/min/kg, a concentration at 0.5 h [14] of 835 nM and a clearance [15] of 24 mL/min/kg. The Ki [3] was 0.7 nM, the fraction unbound [16] was 0.064 and the IC50 [4] was 24 nM. For the same compound, the concentration at 0.5 h [17] was 690 nM, the Cmax [18] was 510 nM and the half-life [19] was 54 min. The logP [20] was 2.6 and the bioavailability [21] was 8%.

From ChEMBL document CHEMBL1156317, “Design and synthesis of conformationally constrained N,N-disubstituted 1,4-diazepanes as potent orexin receptor antagonists” (Bioorg Med Chem Lett, 2010)
